From PubChem BioAssay AID624307 (The Scripps Research Institute Molecular Screening Center, 2012)
The source made the active and inactive calls.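 Rule for the calls: active = relative luminescence ratio of 1.25 or more at any tested dose; inactive = ratio below 1.25 at every tested dose.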

test: increased StAR-luc signal, DAX-1/SF-1 cells – cell-based, luminescence, HEK293, powder samples, assay provider, counter-screen for DAX1 inhibitor project, dose response (AID 624307); details: HEK293 StAR promoter luciferase reporter (DAX-1/SF-1); series mostly up to 100 µM
Outline: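 Signal: Luciferase luminescence from StAR promoter reporter | Assay system: HEK293 transfectants with DAX-1, SF-1 and StAR-luciferase reporter | Dosing: 100 µM single dose plus three-point 1:2 series from 50 µM | Repeats: Three replicates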

| SMILES | outcome |
| --- | --- |
| CSc1ccccc1C(=O)Nc1ccc2c(c1)OCO2 | inactive |
| COc1ccc(OC)c(C(C)NC(=O)c2cccc3ccccc23)c1 (centres undefined) | inactive |
| COc1ccc(OC)c(C(C)NC(=O)c2ccccc2C)c1 (centres undefined) | inactive |
| COc1ccc(OC)c(C(C)NC(=O)c2ccccc2F)c1 (centres undefined) | inactive |
| COc1cccc(C(=O)NC(C)c2cc(OC)ccc2OC)c1 (centres undefined) | inactive |
| Cc1occc1C(=O)Nc1ccc2c(c1)OCO2 | inactive |
| CN(C)c1cccc(C(=O)Nc2ccc3c(c2)OCCO3)c1 | inactive |
| O=C(Nc1ccc2c(c1)OCO2)c1cccs1 | inactive |
| Cn1c(=O)n(C)c2cc(C(=O)Nc3ccc4c(c3)OCO4)ccc21 | inactive |
| COc1ccc(OC)c(C(C)NC(=O)c2ccc3c(c2)OCCO3)c1 (centres undefined) | inactive |
| COc1ccc(OC)c(C(C)NC(=O)c2ccc(C(C)(C)C)cc2)c1 (centres undefined) | inactive |
| COc1ccc(OC)c(C(C)NC(=O)c2ccccc2Cl)c1 (centres undefined) | inactive |
| COc1ccc(OC)c(C(C)NC(=O)c2ccccc2)c1 (centres undefined) | inactive |
| O=C(Nc1ccc2c(c1)OCO2)c1ccc(C2SCC(=O)N2Cc2ccco2)cc1 (centres undefined) | inactive |
| COc1ccc(OC)c(C(C)NC(=O)c2cccc(F)c2)c1 (centres undefined) | inactive |
| COc1ccc(OC)c(C(C)NC(=O)c2ccc(C)cc2)c1 (centres undefined) | inactive |
| COc1cccc(C(=O)Nc2ccc3c(c2)OCCO3)c1 | inactive |
| O=C(Nc1ccc2c(c1)OCO2)c1ccc2ccccc2c1 | inactive |
| Cc1cc(C(=O)Nc2ccc3c(c2)OCO3)cs1 | inactive |
| COc1ccc(OC)c(C(C)NC(=O)c2ccc(F)cc2)c1 (centres undefined) | inactive |
| O=C(Nc1ccc2c(c1)OCCO2)c1ccc2ccccc2c1 | inactive |
| COc1ccc(OC)c(C(C)NC(=O)c2cccc(C)c2)c1 (centres undefined) | inactive |
| CSc1ccccc1C(=O)Nc1ccc2c(c1)OCCO2 | inactive |
| O=C(Nc1ccc2c(c1)OCO2)c1ccc(C2SCC(=O)N2Cc2ccccc2)cc1 (centres undefined) | inactive |
| Cn1c(=O)n(C)c2cc(C(=O)Nc3ccc4c(c3)OCCO4)ccc21 | inactive |
| COc1ccc(OC)c(C(C)NC(=O)c2c(F)cccc2Cl)c1 (centres undefined) | inactive |
| COc1ccc(OC)c(C(C)NC(=O)c2ccc(Cl)cc2)c1 (centres undefined) | inactive |
| O=C(Cc1cccs1)Nc1ccc2c(c1)OCO2 | inactive |
| COc1cccc(C(=O)Nc2ccc3c(c2)OCO3)c1 | inactive |
